Records with an inconclusive call do not appear.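 The calls were made as follows, unless noted: active = viability increase at or above a cutoff of the median across tested compounds plus 3 SD (cut at about 8.5% in these data, passing the limit was not always enough); inconclusive = some gains above the cutoff, reason not given; inactive = the rest.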
Columns and labels:
[1] = S. cerevisiae growth inhibition in permissive medium (OD615), pilot counter-assay for S. cerevisiae lifespan shortening project, permissive growth control (AID 705;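 active = growth inhibition above 25% in both replicates, a cutoff set 3 SD above the mean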); details: OD615, 24 h, at 10 µM, active compounds read high
Method in brief: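 assay system = Saccharomyces cerevisiae strain carrying genetically modified DeaD replicative-lifespan system | medium = SC raffinose/galactose permissive medium | dosing = 10 µM single dose, 0.25% DMSO | schedule = 24 h compound exposure at 30 °C after 4 h pre-growth | measured by = OD at 615 nm | read-out basis = growth inhibition from lowered OD615 after 24 h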

[2] = S. cerevisiae growth inhibition in restrictive medium, OD615, pilot screen, restrictive growth control, yeast lifespan reduction project (AID 706;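 active = growth inhibition above a set limit, 3 SD over mean compound inhibition, in both replicates, cut at about 43% in these data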;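 also: modified DeaD lifespan yeast strain shifted to restrictive glucose medium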); details: OD615, 48 h, at 10 µM, active compounds read high
Method in brief: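 Buffer or medium: CSMM-D glucose medium. Material: genetically modified Saccharomyces cerevisiae, DeaD replicative lifespan assay strain. Times: 48 h compound exposure at 30 °C. Measured by: optical density at 615 nm.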

[3] = doxorubicin toxicity protection in MRP-1 cells – H69AR cells, CellTiter-Glo, duplicate, MRP-1 activator project, pilot screen (AID 807); details: H69AR viability with doxorubicin, CellTiter-Glo luminescence; at 10 µM; active compounds read high;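 also: compound pretreatment 18-22 h then 72 h combined with doxorubicin; 0% = doxorubicin alone and 100% = vehicle without doxorubicin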
[4] = viability of HCT116 without oncogenic beta-catenin – human colon tumor cells, pilot screen (AID 823;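 active = cell viability at or below a set limit in both duplicate runs, the limit being the all-compound median minus 4 SD, cut at about 23% in these data, passing the limit was not always enough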;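 also: 0% = wells killed by 20 µM Hyamine and 100% = untreated DMSO cell wells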); details: HCT116 beta-catenin knockout viability, CellTiter-Glo, 60 h; at 10 µM; active compounds read low
[5] = viability of PTEN-null HCT116 cells – cell-based, HCT116 clonal line, CellTiter-Glo, pilot screen (AID 824;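 active = viability at or below 27.92% in each of two runs, the all-compound median minus 4 SD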;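 also: 0% = 20 µM Hyamine control and 100% = vehicle cell control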); details: HCT116 PTEN-deleted viability, 60 h, at 10 µM, active compounds read low
[6] = RAM pathway blockade in budding yeast – dse1pr::URA3 reporter, 5-FOA selection, pilot screen (AID 869;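 active = inhibition over a set limit, the all-compound mean plus 3 SD, in both replicate runs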;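 also: 0% = DMSO wells with no growth and 100% = 10 µM 1-NA-PP1 with full growth; RAM network block rescues cells from 5-FOA so hits raise OD615 growth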); details: S. cerevisiae dse1pr::URA3 5-FOA growth, OD615, 2 d; at 10 µM; active compounds read high; strain carries analog-sensitive mutant Cbk1 kinase
[7] = RAM signaling pathway blockade in yeast – S. cerevisiae, Pdr1DBD-CYC8 efflux-inhibited sensitized strain, primary screen (AID 1298;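 active = RAM network inhibition above 8.4% in each of two replicates, 3 SD over the compound average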;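 also: 0% = DMSO untreated cells without growth and 100% = 10 µM 1-NA-PP1 full growth; higher means more yeast growth rescued from 5-FOA killing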); details: S. cerevisiae cbk1-as DSE1-URA3 strain, 5-FOA growth OD615, 2 d; at 50 µM; active compounds read high

CCOc1ccc(N2CC(C(=O)NCCC3=CCCCC3)CC2=O)cc1 (stereo not given)
inactive: growth inhibition [1] -1.23% | growth inhibition [2] -18.5% | viability increase [3] 0.15% | viability [4] 99.6% | viability [5] 93.8% | inhibition [6] 0.36% | RAM network inhibition [7] 3.96%

Cc1ccc2c(c1)c1cccc3c1n2CCN3CCC(N)=O
inactive: growth inhibition [1] 4.29% | growth inhibition [2] 6.53% | viability increase [3] 1.41% | viability [4] 87.4% | viability [5] 87.2% | inhibition [6] 3.32% | RAM network inhibition [7] 9.34%

CCN(CCCNC(=O)Cn1ncc2c(=O)oc3ccccc3c21)c1cccc(C)c1
inactive: growth inhibition [1] 1.03% | growth inhibition [2] 9.37% | viability increase [3] -2.09% | viability [4] 89.9% | viability [5] 87.5% | inhibition [6] 2.57% | RAM network inhibition [7] 3.72%

CC(=O)N1CCc2cc(C(=O)CN3CCCCC3)ccc21
inactive: growth inhibition [1] -6.58% | growth inhibition [2] -8.28% | viability increase [3] -2.19% | viability [4] 99% | viability [5] 94.7% | inhibition [6] 0.435% | RAM network inhibition [7] 1.91%

COc1ccc2nc(N3CCCC(C(=O)NCCCN4CCN(C)CC4)C3)sc2c1 (stereo not given)
inactive: growth inhibition [1] -5.12% | growth inhibition [2] -11.4% | viability increase [3] -2.35% | viability [4] 96.9% | viability [5] 89.5% | inhibition [6] 1.98% | RAM network inhibition [7] 8.59%

CCOC(=O)N1CCN(C(=O)c2cc(C)no2)CC1
inactive: growth inhibition [1] -9.98% | growth inhibition [2] -7.27% | viability increase [3] 1.34% | viability [4] 104% | viability [5] 109% | inhibition [6] 1.04% | RAM network inhibition [7] 2.19%

CC(=O)Cc1nsc(NC(=O)C2Cc3ccccc3C(=O)O2)n1 (stereo not given)
inactive: growth inhibition [1] -15.5% | growth inhibition [2] -1.69% | viability increase [3] -1.57% | viability [4] 102% | viability [5] 100% | inhibition [6] 0.45% | RAM network inhibition [7] 6.74%

COc1c(Cl)cc(-c2noc(C)c2C(=O)NCc2ccc3c(c2)OCO3)cc1Cl
inactive: growth inhibition [1] -16.4% | growth inhibition [2] -10.4% | viability increase [3] -1.08% | viability [4] 89% | viability [5] 84% | inhibition [6] 1.19% | RAM network inhibition [7] 4.27%

Cc1noc(C)c1S(=O)(=O)N(CC(=O)Nc1ccc2c(c1)OCCO2)c1ccc(C(C)C)cc1
inactive: growth inhibition [1] -19.3% | growth inhibition [2] -5.11% | viability increase [3] -5.12% | viability [4] 56.8% | viability [5] 48.7% | inhibition [6] 1.71% | RAM network inhibition [7] 1.99%

COCC(=O)NCc1nc2ccccc2n1Cc1ccccc1F
inactive: growth inhibition [1] -7.99% | growth inhibition [2] -15.2% | viability increase [3] -1.11% | viability [4] 98.2% | viability [5] 99.2% | inhibition [6] 1.59% | RAM network inhibition [7] 0.88%

CCOc1ccccc1N(CC(=O)Nc1ccccc1C(=O)O)S(C)(=O)=O
inactive: growth inhibition [1] -15.5% | growth inhibition [2] -9.54% | viability increase [3] 0.9% | viability [4] 97.5% | viability [5] 85.1% | inhibition [6] 0.11% | RAM network inhibition [7] 5.86%

O=C(O)c1ccc(-n2cccc2)cc1O
inactive: growth inhibition [1] -2.21% | growth inhibition [2] -13.1% | viability increase [3] -1.52% | viability [4] 96.8% | viability [5] 101% | inhibition [6] 0.285% | RAM network inhibition [7] -0.83%

Cc1ccc(N2C(=O)C(Cl)=C(NCCO)C2=O)c(C)c1
inactive: growth inhibition [1] -4.71% | growth inhibition [2] -2.88% | viability increase [3] -2.47% | viability [4] 105% | viability [5] 100% | inhibition [6] 2.02% | RAM network inhibition [7] 8.82%

NC(=O)C1CCN(C(=O)c2cc3ccccn3n2)CC1
inactive: growth inhibition [1] 0.24% | growth inhibition [2] -0.18% | viability increase [3] -0.34% | viability [4] 103% | viability [5] 98.2% | inhibition [6] 0.505% | RAM network inhibition [7] 1.35%

CCOc1ccccc1NC(=O)CCS(=O)(=O)c1cccc2nonc12
inactive: growth inhibition [1] -15% | growth inhibition [2] -21.8% | viability increase [3] -4.44% | viability [4] 103% | viability [5] 96.3% | inhibition [6] 1.34% | RAM network inhibition [7] 5.48%

Oc1ccccc1CNc1nc2ccccc2n1CCN1CCCCC1
inactive: growth inhibition [1] -15.8% | growth inhibition [2] -9.88% | viability increase [3] -8.6% | viability [4] 52.5% | viability [5] 48.8% | inhibition [6] 2.86% | RAM network inhibition [7] 1.77%

Cn1c(=O)c2c(nc(CN3CCOCC3)n2CCc2ccccc2)n(C)c1=O
inactive: growth inhibition [1] -8.53% | growth inhibition [2] -15.8% | viability increase [3] 3.73% | viability [4] 95% | viability [5] 94.7% | inhibition [6] 1.48% | RAM network inhibition [7] 0.56%

CC(=O)Nc1ccc(OC/C=C(\C)Cl)cc1
inactive: growth inhibition [1] -16.6% | growth inhibition [2] -7.54% | viability increase [3] -1.2% | viability [4] 101% | viability [5] 101% | inhibition [6] 0.895% | RAM network inhibition [7] 2.95%

O=C(Nc1ccc(Br)cc1F)C1CCN(c2nnc(-n3cccc3)s2)CC1
inactive: growth inhibition [1] 2.32% | growth inhibition [2] -4.69% | viability increase [3] 0.53% | viability [4] 97.8% | viability [5] 99.8% | inhibition [6] 3.21% | RAM network inhibition [7] 0.36%

Cc1cc(C(=O)N2CCN(Cc3ccc4c(c3)OCO4)CC2)on1
inactive: growth inhibition [1] -6.71% | growth inhibition [2] -10.4% | viability increase [3] 0.9% | viability [4] 97.2% | viability [5] 105% | inhibition [6] 1.79% | RAM network inhibition [7] 2.8%

O=C(Nc1ccccc1)N1CCN2C(=O)c3ccccc3C12c1ccccc1 (stereo not given)
inactive: growth inhibition [1] -7.51% | growth inhibition [2] -1.31% | viability increase [3] -2.35% | viability [4] 89.9% | viability [5] 89.5% | inhibition [6] 1.29% | RAM network inhibition [7] 2.89%

Cc1nn(C)c(C)c1S(=O)(=O)N(CC(=O)Nc1ccc2c(c1)OCO2)c1ccc(C(C)C)cc1
inactive: growth inhibition [1] -19.5% | growth inhibition [2] -7.85% | viability increase [3] -2.38% | viability [4] 102% | viability [5] 99.4% | inhibition [6] 2.36% | RAM network inhibition [7] 2.62%

COc1ccc(NC(=O)Nc2ccc(OCC(=O)N3CCOCC3)cc2)cc1OC
inactive: growth inhibition [1] -13% | growth inhibition [2] -1.38% | viability increase [3] -2.34% | viability [4] 88.4% | viability [5] 90.5% | inhibition [6] 0.595% | RAM network inhibition [7] 0.11%

O=C(NC1CCCCCC1)c1nnc(Cc2ccc(Cl)cc2)o1
inactive: growth inhibition [1] -12.1% | growth inhibition [2] 0.195% | viability increase [3] 2.9% | viability [4] 95.2% | viability [5] 94.5% | inhibition [6] 1.31% | RAM network inhibition [7] 2.19%

COc1cccc2c1N1C(=O)c3c(C(=O)O)cccc3C1CC2(C)C (stereo not given)
inactive: growth inhibition [1] -15.2% | growth inhibition [2] -18.1% | viability increase [3] -2.18% | viability [4] 108% | viability [5] 98.9% | inhibition [6] 4.54% | RAM network inhibition [7] 2.74%

COc1ccc(-n2c(Cc3cccn3C)nnc2SCC(=O)Nc2ccc(C(C)=O)cc2)cc1
inactive: growth inhibition [1] 3.63% | growth inhibition [2] 17.8% | viability increase [3] -3.67% | viability [4] 99.4% | viability [5] 90.8% | inhibition [6] 1.6% | RAM network inhibition [7] 3.56%

CCOc1ccc(N(CC(=O)N2CCCC2)S(=O)(=O)c2c(C)noc2C)cc1
inactive: growth inhibition [1] -10.4% | growth inhibition [2] 3.47% | viability increase [3] -1.24% | viability [4] 98.3% | viability [5] 95.6% | inhibition [6] 1.08% | RAM network inhibition [7] 10.7%

CCN1CCn2c3c(c4cc(C)ccc42)CCCC31 (stereo not given)
inactive: growth inhibition [1] -4.94% | growth inhibition [2] -6.53% | viability increase [3] -2.11% | viability [4] 80.1% | viability [5] 74.9% | inhibition [6] 0.895% | RAM network inhibition [7] 0.21%

COc1cccc(-n2nnc3c(=O)n(C/C=C/c4ccccc4)cnc32)c1
inactive: growth inhibition [1] -5.38% | growth inhibition [2] -7.15% | viability increase [3] 0.57% | viability [4] 92.3% | viability [5] 86.9% | inhibition [6] 3.2% | RAM network inhibition [7] 2.07%

COc1cc(NS(=O)(=O)c2ccc(NC(=O)C34CC5CC(CC(C5)C3)C4)cc2)ncn1
inactive: growth inhibition [1] -0.475% | growth inhibition [2] -24.6% | viability increase [3] -1.47% | viability [4] 98.1% | viability [5] 91.9% | inhibition [6] 2.73% | RAM network inhibition [7] 8.43%

CC1CC(C)CN(C(=O)CSc2nnc(-c3ccc(F)cc3)o2)C1 (stereo not given)
inactive: growth inhibition [1] -2.08% | growth inhibition [2] 5.43% | viability increase [3] -0.28% | viability [4] 94.5% | viability [5] 99.8% | inhibition [6] 0.645% | RAM network inhibition [7] 2.78%

CCCCN(C)C(=O)c1ccc2c(c1)N(CC)C(=O)c1ccccc1S2(=O)=O
inactive: growth inhibition [1] -2.31% | growth inhibition [2] 3.19% | viability increase [3] -1.45% | viability [4] 87.8% | viability [5] 91.2% | inhibition [6] 1.74% | RAM network inhibition [7] 4.11%

CCCCN(C)C(=O)c1c[nH]c2ccc(S(=O)(=O)N3CCOCC3)cc2c1=O
inactive: growth inhibition [1] -5.67% | growth inhibition [2] -15.5% | viability increase [3] 0.64% | viability [4] 109% | viability [5] 98.8% | inhibition [6] 2.05% | RAM network inhibition [7] 5.01%

Cc1ccc(-n2c3c(cc(C(=O)N4CCN(C)CC4)c2=O)C(=O)CC(C)(C)C3)cc1
inactive: growth inhibition [1] -21.9% | growth inhibition [2] -9.49% | viability increase [3] 0.41% | viability [4] 101% | viability [5] 96.6% | inhibition [6] 1.48% | RAM network inhibition [7] 2.1%

CS(=O)(=O)Nc1cccc2cccnc12
inactive: growth inhibition [1] 5.63% | growth inhibition [2] -1.19% | viability increase [3] -4.19% | viability [4] 50.4% | viability [5] 56.7% | inhibition [6] 2.3% | RAM network inhibition [7] 0.27%
